Assay outcomes from PubChem.
PostGolgi ctrl – inhibits growth of the yeast control strain; efflux-deficient yeast background strain, growth absorbance A615, 16 h; inhibition, % at 10 µM; 98,000 tested, 5% active
PostGolgi yeast – growth inhibition of a yeast mutant, post-Golgi transport screen | AID 739 | 98,000 tested, 0.9% active | inhibition, % at 10 µM | post-Golgi transport phenotypic cell assay;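 also: yeast cells grown in 1536-well plates; yeast grown about 18 h at 30C before absorbance read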
tolC growth inh – blocks growth of E. coli BW25113 tolC mutant; OD615; growth inhibition, % at 10 µM (by protocol); AID 573; 65,000 tested, 2.2% active;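 active = growth inhibition at or above a cutoff equal to the mean over every tested compound plus 3 SD, cut at about 60% in these data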;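 also: growth measured after 20 h incubation at 37 °C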
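Doses: one dose of 10 µM final / Material: E. coli BW25113 ΔtolC::kan, tolC deletion mutant strain / Buffer or medium: LB with kanamycin 50 µg/mL / Evaluation: percent growth inhibition / Detection: optical density read at 615 nm / Incubation: 37 °C, 20 h exposure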
HePTP inhibitor – human HePTP phosphatase inhibition. P35236. AID 521. recombinant HePTP phosphatase activity, OD absorbance. 110,000 tested, 0.64% active. inhibition, % at 20 µM; in the data active = inhibition above about 50%;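 also: plate controls were vehicle for no effect and reference inhibitor for full effect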
E coli WT exp – E. coli BW25113 growth inhibition, expanded screen | 98,000 tested, 0.15% active | growth inhibition, % at 100 µM | OD600 absorbance;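 active = growth inhibition above about 50% at one test dose, limit read from the data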;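 also: growth measured after 20 h incubation at 37 °C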
PLAP activator – human PLAP activation; AID 696; P05187; purified PLAP enzyme, luminescent substrate read-out; active compounds read high; 96,000 tested, 1.2% active; activation fold at 20 µM; in the data active = activation fold above about 2
Target sequence (P05187 whole entry, looked up): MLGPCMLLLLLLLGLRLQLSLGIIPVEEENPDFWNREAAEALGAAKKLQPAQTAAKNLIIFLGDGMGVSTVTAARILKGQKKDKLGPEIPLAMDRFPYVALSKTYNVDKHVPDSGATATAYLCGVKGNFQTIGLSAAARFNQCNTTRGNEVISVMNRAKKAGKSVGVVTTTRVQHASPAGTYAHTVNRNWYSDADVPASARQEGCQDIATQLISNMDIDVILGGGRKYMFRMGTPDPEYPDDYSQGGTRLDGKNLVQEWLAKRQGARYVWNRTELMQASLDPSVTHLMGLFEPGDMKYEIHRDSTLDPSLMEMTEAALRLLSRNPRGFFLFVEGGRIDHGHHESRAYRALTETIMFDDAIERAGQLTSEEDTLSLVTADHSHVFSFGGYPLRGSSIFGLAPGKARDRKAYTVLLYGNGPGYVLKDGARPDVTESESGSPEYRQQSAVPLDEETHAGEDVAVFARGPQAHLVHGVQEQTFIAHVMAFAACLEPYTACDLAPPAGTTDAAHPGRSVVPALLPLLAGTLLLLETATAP
* hit, by the source's call. The list is not random: actives were taken first. Their share in the collection is about 5.4%. Rule as the data show it, unless noted: active = inhibition above about 30%; inactive = the rest.

What do the screens show for `CC(C)(C)n1nnnc1C(c1cccnc1)N(Cc1ccccc1)Cc1cccs1` (stereo unspecified)?
PostGolgi ctrl: 21; PostGolgi yeast: -3; E coli WT exp: -23; PLAP activator: 0.9

What do the screens show for `CS(=O)(=O)N(CC(=O)Nc1ccccc1Sc1ccccc1)c1ccc(F)cc1`?
PostGolgi ctrl: 54*; PostGolgi yeast: -2; E coli WT exp: -18; PLAP activator: 1.1

Results for Fc1cccc2sc(Nc3nnc(-c4ccco4)o3)nc12 ?
PostGolgi ctrl: 24; PostGolgi yeast: 5; tolC growth inh: 99*; HePTP inhibitor: -3; E coli WT exp: -6; PLAP activator: 1.5

Results for O=C(CCCc1nc(-c2ccc(Cl)cc2)no1)Nc1cccnc1 ?
PostGolgi ctrl: 88*; PostGolgi yeast: 54*; tolC growth inh: 27; HePTP inhibitor: 4; E coli WT exp: 9; PLAP activator: 0.7

Results for COc1ccc(C2CC(c3ccccc3)Nc3nc(NC(=O)c4ccco4)nn32)cc1 (stereo unspecified) ?
PostGolgi ctrl: -4; PostGolgi yeast: 4; tolC growth inh: 32; HePTP inhibitor: 11; E coli WT exp: 12; PLAP activator: 1.9

What do the screens show for `O=S(=O)(Nc1ncnc2sc3c(c12)CCC3)c1ccc(Cl)s1`?
PostGolgi ctrl: 21; PostGolgi yeast: 3; tolC growth inh: 63*; HePTP inhibitor: 32; E coli WT exp: -2; PLAP activator: 1.4

Results for CCOC(=O)Cn1cc(C(=O)c2cccs2)c2ccccc21 ?
PostGolgi ctrl: 6; PostGolgi yeast: -5; tolC growth inh: 3; HePTP inhibitor: -12; E coli WT exp: -4; PLAP activator: 1

Results for CCCN(CCC)c1ncnc2nc[nH]c12 ?
PostGolgi ctrl: 11; PostGolgi yeast: -13; tolC growth inh: -5; HePTP inhibitor: 1; E coli WT exp: 4; PLAP activator: 2.3*

Results for c1ccc(Oc2cccc(CN3CCN(Cc4ccncc4)CC3)c2)cc1 ?
HePTP inhibitor: 4

What do the screens show for `COc1ccccc1N1CC(C(=O)Nc2cccc(C(=O)O)c2)CC1=O` (stereo unspecified)?
PostGolgi ctrl: 1; PostGolgi yeast: 5; tolC growth inh: -6; HePTP inhibitor: -4; E coli WT exp: 3; PLAP activator: 1.1

How did c1ccc(-c2nnc(-c3ccccn3)nc2NC2CCCCC2)cc1 do in these assays?
PostGolgi ctrl: 87*; PostGolgi yeast: 40*; E coli WT exp: 100*; PLAP activator: 2.4*

What do the screens show for `CCOC(=O)C1=C(O)/C(=C\c2ccc(OC)cc2)N=C1/C=C/N(C)C`?
HePTP inhibitor: -19

Results for Cc1cccc(NC(=S)NNC(=O)c2ccco2)c1 ?
PostGolgi ctrl: -3; PostGolgi yeast: 3; E coli WT exp: 10; PLAP activator: 2.1*

Results for COc1ccc(-n2c(C)c(C(C)=O)c(C(C)=O)c2C)cc1 ?
PostGolgi ctrl: 12; PostGolgi yeast: -7; E coli WT exp: 7; PLAP activator: 0.8

How did CCOC(=O)c1c(N)sc(C(O)(C(F)(F)F)C(F)(F)F)c1-c1ccccc1 do in these assays?
PostGolgi ctrl: 32*; PostGolgi yeast: 3; E coli WT exp: 7; PLAP activator: 1.6

Results for Cc1ccccc1N=C1NC(=O)CS1 ?
PostGolgi ctrl: 1; PostGolgi yeast: -5; tolC growth inh: -3; HePTP inhibitor: 3; E coli WT exp: -8; PLAP activator: 1.1

How did Cc1ccc2[nH]c3c(N4CCOCC4)ncnc3c2c1 do in these assays?
PostGolgi ctrl: 6; PostGolgi yeast: -2; tolC growth inh: 15; HePTP inhibitor: 8; E coli WT exp: 11; PLAP activator: 0.8

What do the screens show for `O=c1[nH]n(Cc2ccccc2)c(=O)c2ccccc12`?
PostGolgi ctrl: 14; PostGolgi yeast: -1; E coli WT exp: 9; PLAP activator: 0.8

What do the screens show for `COC(=O)CSc1nnc(CNc2ccc(Cl)cc2)n1-c1ccccc1`?
PostGolgi ctrl: 65*; PostGolgi yeast: 63*; E coli WT exp: 3; PLAP activator: 1.2
